Measured values as given in PubChem BioAssay AID492951 (Molecular Libraries Program, Specialized Chemistry Center, …, 2010).
Active and inactive are the calls of the source.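 The calls were made as follows: active = inhibition above 10%; inactive = the rest.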

Target: Hexokinase-4 (Homo sapiens) (UniProt P35557)
Experiment: hGlck enzyme activity off-target inhibitors – biochemical, recombinant hGlck, counter-screen for TbHK1 inhibitor project (AID 492951)
Details: G6PDH-coupled NADH absorbance 340 nm, at 10 µM
How it was run: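 Material: Recombinant human glucokinase, G6PDH-coupled | Medium: TEA buffer pH 7.9 with 3.3 mM MgCl2, 0.75 mM NAD+ | Also added: 20 mM glucose as reaction starter, plus 1 mM ATP | Compound dosing: One dose, 10 µM final | Schedule: 10 min preincubation at room temperature | Measured by: A340 of NADH | Repeats: Three replicates per compound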

Chain of Hexokinase-4 (Homo sapiens) (P35557 whole entry, looked up): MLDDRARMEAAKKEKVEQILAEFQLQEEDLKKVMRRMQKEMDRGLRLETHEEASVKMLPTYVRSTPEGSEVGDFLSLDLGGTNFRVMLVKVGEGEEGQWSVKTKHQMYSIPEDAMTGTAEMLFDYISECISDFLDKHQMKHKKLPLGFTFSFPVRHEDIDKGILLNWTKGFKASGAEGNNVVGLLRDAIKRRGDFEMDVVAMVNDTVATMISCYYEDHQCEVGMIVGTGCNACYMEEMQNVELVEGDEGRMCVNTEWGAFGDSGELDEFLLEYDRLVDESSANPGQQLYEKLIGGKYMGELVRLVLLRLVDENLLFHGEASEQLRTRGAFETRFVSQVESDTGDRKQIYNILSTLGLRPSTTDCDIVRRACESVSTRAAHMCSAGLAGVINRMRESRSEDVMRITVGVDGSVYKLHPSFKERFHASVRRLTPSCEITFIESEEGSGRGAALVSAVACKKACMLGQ

**Q.** `O=c1ccsn1-c1ccccc1` was tested. Which outcome did it give?
**A.** inactive

**Q.** Which outcome does the source give for `O=C1CCN(C(=O)Nc2cc(Cl)ccc2C(=O)O)CC1` here?
**A.** inactive
